Source: ChEMBL document CHEMBL2407075, “Sulphonamido-quinoxalines: search for anticancer agent” (Eur J Med Chem, 2013)

Key:
Type in all cases: functional
RXF 393 = experiment: Growth inhibition of human RXF393 cells assessed as cell growth at 10^-4 M after 48 hrs by sulforhodamine B assay; conditions: RXF 393, 48 h, read-out: Activity
786-0 [1] = experiment: Growth inhibition of human 786-0 cells assessed as cell growth at 10^-4 M after 48 hrs by sulforhodamine B assay; conditions: 786-0, 48 h, read-out: Activity
Method in brief: (§1)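 Five-dose NCI-60 run (0.01, 0.1, 1, 10 and 100 µM, as 10-fold dilutions from a DMSO stock made at 400× the top final level). Cells were grown in RPMI 1640 with 5% FBS and 2 mM glutamine and plated for 24 h. They were then exposed for 48 h at 37 °C and 5% CO2. TCA fixation was followed by SRB staining with A515 read-out. Percent growth was taken relative to time-zero and control plates.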

786-0 [2] = experiment: Growth inhibition of human 786-0 cells assessed as cell growth at 10^-5 M after 48 hrs by sulforhodamine B assay; conditions: 786-0, 48 h, read-out: Activity; method in brief: as §1
SNB-75 = experiment: Growth inhibition of human SNB75 cells assessed as cell growth at 10^-5 M after 48 hrs by sulforhodamine B assay; conditions: SNB-75, 48 h, read-out: Activity
HOP-92 [3] = experiment: Growth inhibition of human HOP92 cells assessed as cell growth at 10^-5 M after 48 hrs by sulforhodamine B assay; conditions: HOP-92, 48 h, read-out: Activity
Method in brief: (§2)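 Five-dose screen at NCI. Cells in RPMI 1640 with 5% FBS and 2 mM L-glutamine, seeded at 5000–40,000 cells/well and grown 24 h at 37 °C, 5% CO2 before dosing, with time-zero plates TCA-fixed. Drug diluted from DMSO stock to 0.01, 0.1, 1, 10 and 100 µM final, 48 h. Cells fixed with cold TCA (10% final), stained with 0.4% SRB and read at 515 nm. Percent growth from Tz, control and test absorbances; GI50, TGI and LC50 from dose-response curves.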

RPMI-8226 [4] = experiment: Growth inhibition of human RPMI8226 cells assessed as cell growth at 10^-5 M after 48 hrs by sulforhodamine B assay; conditions: RPMI-8226, 48 h, read-out: Activity
SK-MEL-5 = experiment: Growth inhibition of human SK-MEL-5 cells assessed as cell growth at 10^-6 M after 48 hrs by sulforhodamine B assay; conditions: SK-MEL-5, 48 h, read-out: Activity
Malme-3M [5] = experiment: Growth inhibition of human MALME-3M cells assessed as cell growth at 10^-6 M after 48 hrs by sulforhodamine B assay; conditions: read-out: Activity
KM12 = experiment: Growth inhibition of human KM12 cells assessed as cell growth at 10^-6 M after 48 hrs by sulforhodamine B assay; conditions: KM12, 48 h, read-out: Activity
[6] = Growth inhibition of human EKVX cells assessed as cell growth at 10^-6 M after 48 hrs by sulforhodamine B assay; conditions: read-out: Activity; method in brief: as §2
SR = experiment: Growth inhibition of human SR cells assessed as cell growth at 10^-6 M after 48 hrs by sulforhodamine B assay; conditions: read-out: Activity
RPMI-8226 [7] = experiment: Growth inhibition of human RPMI8226 cells assessed as cell growth at 10^-6 M after 48 hrs by sulforhodamine B assay; conditions: RPMI-8226, 48 h, read-out: Activity
K562 = experiment: Growth inhibition of human K562 cells assessed as cell growth at 10^-6 M after 48 hrs by sulforhodamine B assay; conditions: K562, 48 h, read-out: Activity
PC-3 [8] = experiment: Growth inhibition of human PC3 cells assessed as cell growth at 10^-7 M after 48 hrs by sulforhodamine B assay; conditions: PC-3, 48 h, read-out: Activity
CAKI-1 [9] = experiment: Growth inhibition of human CAKI-1 cells assessed as cell growth at 10^-7 M after 48 hrs by sulforhodamine B assay; conditions: CAKI-1, 48 h, read-out: Activity; method in brief: as §1
[10] = Growth inhibition of human NCI-ADR-RES cells assessed as cell growth at 10^-7 M after 48 hrs by sulforhodamine B assay; conditions: read-out: Activity
OVCAR-5 [11] = experiment: Growth inhibition of human OVCAR5 cells assessed as cell growth at 10^-7 M after 48 hrs by sulforhodamine B assay; conditions: OVCAR-5, 48 h, read-out: Activity
M14 [12] = experiment: Growth inhibition of human M14 cells assessed as cell growth at 10^-7 M after 48 hrs by sulforhodamine B assay; conditions: M14, 48 h, read-out: Activity
SF-295 = experiment: Growth inhibition of human SF295 cells assessed as cell growth at 10^-7 M after 48 hrs by sulforhodamine B assay; conditions: SF-295, 48 h, read-out: Activity
SW-620 = experiment: Growth inhibition of human SW620 cells assessed as cell growth at 10^-7 M after 48 hrs by sulforhodamine B assay; conditions: SW-620, 48 h, read-out: Activity
COLO 205 = experiment: Growth inhibition of human COLO205 cells assessed as cell growth at 10^-7 M after 48 hrs by sulforhodamine B assay; conditions: COLO 205, 48 h, read-out: Activity; method in brief: as §1
[13] = Growth inhibition of human EKVX cells assessed as cell growth at 10^-7 M after 48 hrs by sulforhodamine B assay; conditions: read-out: Activity; method in brief: as §2
RPMI-8226 [14] = experiment: Growth inhibition of human RPMI8226 cells assessed as cell growth at 10^-7 M after 48 hrs by sulforhodamine B assay; conditions: RPMI-8226, 48 h, read-out: Activity
CAKI-1 [15] = experiment: Growth inhibition of human CAKI-1 cells assessed as cell growth at 10^-8 M after 48 hrs by sulforhodamine B assay; conditions: CAKI-1, 48 h, read-out: Activity; method in brief: as §1
OVCAR-5 [16] = experiment: Growth inhibition of human OVCAR5 cells assessed as cell growth at 10^-8 M after 48 hrs by sulforhodamine B assay; conditions: OVCAR-5, 48 h, read-out: Activity
UACC-62 = experiment: Growth inhibition of human UACC62 cells assessed as cell growth at 10^-8 M after 48 hrs by sulforhodamine B assay; conditions: UACC-62, 48 h, read-out: Activity
HCT-116 = experiment: Growth inhibition of human HCT116 cells assessed as cell growth at 10^-8 M after 48 hrs by sulforhodamine B assay; conditions: HCT-116, 48 h, read-out: Activity; method in brief: as §2
HOP-92 [17] = experiment: Growth inhibition of human HOP92 cells assessed as cell growth at 10^-8 M after 48 hrs by sulforhodamine B assay; conditions: HOP-92, 48 h, read-out: Activity; method in brief: as §2
[18] = Growth inhibition of human EKVX cells assessed as cell growth at 10^-8 M after 48 hrs by sulforhodamine B assay; conditions: read-out: Activity; method in brief: as §2
PC-3 [19] = experiment: Growth inhibition of human PC3 cells after 48 hrs by sulforhodamine B assay; conditions: PC-3, 48 h; for CC50: read-out: LC50 (the source's name)
Method in brief: (§3)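 Adherent cells in RPMI 1640 with 5% FBS and 2 mM L-glutamine were plated at 5000–40,000 cells/well and grown 24 h. Five concentrations (0.01–100 µM, DMSO stock) were added for 48 h at 37 °C. Cells were fixed with cold TCA (10% final) and stained with SRB, read at 515 nm. GI50 came from log concentration–growth curves against time-zero and control plates.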

M14 [20] = experiment: Growth inhibition of human M14 cells after 48 hrs by sulforhodamine B assay; conditions: M14, 48 h, read-out: LC50 (the source's name); method in brief: as §3
Malme-3M [21] = experiment: Growth inhibition of human MALME-3M cells after 48 hrs by sulforhodamine B assay; conditions: read-out: LC50 (the source's name); method in brief: as §3

Structure (SMILES) | growth at 100 µM (RXF 393) [%] | growth at 100 µM (786-0 [1]) [%] | growth at 10 µM (786-0 [2]) [%] | growth at 10 µM (SNB-75) [%] | growth at 10 µM (HOP-92 [3]) [%] | growth at 10 µM (RPMI-8226 [4]) [%] | growth at 1 µM (SK-MEL-5) [%] | growth at 1 µM (Malme-3M [5]) [%] | growth at 1 µM (KM12) [%] | growth at 1 µM [6] [%] | growth at 1 µM (SR) [%] | growth at 1 µM (RPMI-8226 [7]) [%] | growth at 1 µM (K562) [%] | growth at 0.1 µM (PC-3 [8]) [%] | growth at 0.1 µM (CAKI-1 [9]) [%] | growth at 0.1 µM [10] [%] | growth at 0.1 µM (OVCAR-5 [11]) [%] | growth at 0.1 µM (M14 [12]) [%] | growth at 0.1 µM (SF-295) [%] | growth at 0.1 µM (SW-620) [%] | also measured
O=S(=O)(Nc1ccc(Cl)cc1)c1ccc2nc(-c3ccccc3)c(-c3ccccc3)nc2c1 | 51 | 75 | -45 | 12 | -13 | -45 | 83 | 103 | 102 | 91 | 81 | 68 | 95 | 92 | 88 | 102 | 92 | 85 | 90 | 91 | growth at 0.1 µM (COLO 205): 101%; growth at 0.1 µM [13]: 100%; growth at 0.1 µM (RPMI-8226 [14]): 101%; growth at 0.01 µM (CAKI-1 [15]): 87%; growth at 0.01 µM (OVCAR-5 [16]): 95%; growth at 0.01 µM (UACC-62): 95%; growth at 0.01 µM (HCT-116): 96%; growth at 0.01 µM (HOP-92 [17]): 96%; growth at 0.01 µM [18]: 97%; GI50 (PC-3 [19]): 1.47 µM; CC50 (PC-3 [19]): > 100 µM; CC50 (M14 [20]): > 100 µM; CC50 (Malme-3M [21]): > 100 µM
O=S(=O)(Nc1ccccn1)c1ccc2nc(-c3ccccc3)c(-c3ccccc3)nc2c1 | 38 | 50 | -30 | 3 | -18 | -48 | 78 | 115 | 99 | 89 | 66 | 55 | 82 | 93 | 93 | 102 | 93 | 89 | 91 | 102 | growth at 0.1 µM (COLO 205): 98%; growth at 0.1 µM [13]: 99%; growth at 0.1 µM (RPMI-8226 [14]): 104%; growth at 0.01 µM (CAKI-1 [15]): 91%; growth at 0.01 µM (OVCAR-5 [16]): 93%; growth at 0.01 µM (UACC-62): 92%; growth at 0.01 µM (HCT-116): 97%; growth at 0.01 µM (HOP-92 [17]): 94%; growth at 0.01 µM [18]: 100%; GI50 (PC-3 [19]): 1.39 µM; CC50 (PC-3 [19]): > 100 µM; CC50 (M14 [20]): > 100 µM; CC50 (Malme-3M [21]): > 100 µM
